Reference: ChEMBL document CHEMBL1127320, “Dual-action cephalosporins incorporating a 3'-tertiary-amine-linked quinolone” (J Med Chem, 1994)
≈ marks a conversion by molar mass, not a printed value.

Tests used:
Escherichia coli [1] = assay: In vitro minimum inhibitory concentration was measured against Escherichia coli 257 strain.; format: functional
Summary of the method: (§1)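 Streptococci were tested on brain heart infusion agar plus 20 units/mL catalase, Proteus on Mueller-Hinton with 3% agar, and others on Mueller-Hinton agar. Inocula were 100-fold-diluted overnight cultures, about 3 × 10^4 CFU/spot, read after overnight incubation at 36 °C.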

Escherichia coli [2] = assay: In vitro minimum inhibitory concentration was measured against Escherichia coli TEM-1 (Beta lactamase producer) strain.; format: functional; summary of the method: as §1
Enterobacter cloacae [3] = assay: Bacterial challenge for systemic murine infection against Enterobacter cloacae 5699; format: functional
Summary of the method: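 Mouse protection test in CD1 Swiss albino mice (18-20 g). Mice were infected intraperitoneally with 0.5 mL of diluted bacterial suspension. A single subcutaneous dose at the dorsal neck base was given within 5 min, with doses from 250 to 0.05 mg/kg. Six mice per group were used. ED50 was obtained by the Reed-Muench method.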

Enterobacter cloacae [4] = assay: In vitro minimum inhibitory concentration was measured against Enterobacter cloacae 5699 strain.; format: functional
Enterobacter cloacae [5] = assay: In vitro minimum inhibitory concentration was measured against Enterobacter cloacae p99 (beta lactamase producer) strain.; format: functional
Klebsiella pneumoniae = assay: In vitro minimum inhibitory concentration was measured against Klebsiella pneumoniae A strain.; format: functional; summary of the method: as §1
Micrococcus luteus = assay: In vitro minimum inhibitory concentration was measured against Micrococcus luteus ATCC 9341 strain.; format: functional; summary of the method: as §1
[6] = target: T1, Penicillin-binding protein 1B (Escherichia coli K-12) (UniProt P02919); assay: Affinity for penicillin binding protein 1b of Escherichia coli UB1005 (DC0) was evaluated.; set-up: unit not given here
T1 sequence (whole entry): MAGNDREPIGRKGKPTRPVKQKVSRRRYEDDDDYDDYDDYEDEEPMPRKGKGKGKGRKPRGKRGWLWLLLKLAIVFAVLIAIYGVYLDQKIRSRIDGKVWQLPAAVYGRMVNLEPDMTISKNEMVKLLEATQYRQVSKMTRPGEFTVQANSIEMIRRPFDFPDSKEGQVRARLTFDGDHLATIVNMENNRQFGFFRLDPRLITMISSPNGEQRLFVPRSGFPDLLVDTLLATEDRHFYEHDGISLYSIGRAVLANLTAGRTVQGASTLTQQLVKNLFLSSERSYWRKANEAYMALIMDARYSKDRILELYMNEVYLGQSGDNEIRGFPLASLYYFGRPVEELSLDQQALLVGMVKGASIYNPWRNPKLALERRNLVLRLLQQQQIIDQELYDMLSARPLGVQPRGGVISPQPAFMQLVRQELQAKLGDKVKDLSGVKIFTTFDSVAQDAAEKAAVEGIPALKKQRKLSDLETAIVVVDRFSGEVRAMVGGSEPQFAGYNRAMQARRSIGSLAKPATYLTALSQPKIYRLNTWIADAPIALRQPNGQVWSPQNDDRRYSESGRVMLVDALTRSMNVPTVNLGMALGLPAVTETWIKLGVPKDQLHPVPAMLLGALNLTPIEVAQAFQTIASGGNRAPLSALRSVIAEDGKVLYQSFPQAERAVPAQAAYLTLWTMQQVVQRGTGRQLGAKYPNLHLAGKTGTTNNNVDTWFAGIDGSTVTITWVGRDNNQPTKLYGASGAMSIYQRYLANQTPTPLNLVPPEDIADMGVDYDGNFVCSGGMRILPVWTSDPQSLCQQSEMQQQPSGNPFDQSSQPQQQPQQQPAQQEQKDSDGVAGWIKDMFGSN
Summary of the method: (§2)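 Solubilised membranes from sonicated E. coli UB1005 served as the binding-protein source. Binding was read as inhibition of [14C]penicillin G binding.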

[7] = target: T2, Peptidoglycan D,D-transpeptidase MrdA (Escherichia coli K-12) (UniProt P0AD65); assay: Affinity for penicillin binding protein 2 of Escherichia coli UB1005 (DC0) was evaluated.; set-up: unit not given here; summary of the method: as §2
T2 sequence (whole entry): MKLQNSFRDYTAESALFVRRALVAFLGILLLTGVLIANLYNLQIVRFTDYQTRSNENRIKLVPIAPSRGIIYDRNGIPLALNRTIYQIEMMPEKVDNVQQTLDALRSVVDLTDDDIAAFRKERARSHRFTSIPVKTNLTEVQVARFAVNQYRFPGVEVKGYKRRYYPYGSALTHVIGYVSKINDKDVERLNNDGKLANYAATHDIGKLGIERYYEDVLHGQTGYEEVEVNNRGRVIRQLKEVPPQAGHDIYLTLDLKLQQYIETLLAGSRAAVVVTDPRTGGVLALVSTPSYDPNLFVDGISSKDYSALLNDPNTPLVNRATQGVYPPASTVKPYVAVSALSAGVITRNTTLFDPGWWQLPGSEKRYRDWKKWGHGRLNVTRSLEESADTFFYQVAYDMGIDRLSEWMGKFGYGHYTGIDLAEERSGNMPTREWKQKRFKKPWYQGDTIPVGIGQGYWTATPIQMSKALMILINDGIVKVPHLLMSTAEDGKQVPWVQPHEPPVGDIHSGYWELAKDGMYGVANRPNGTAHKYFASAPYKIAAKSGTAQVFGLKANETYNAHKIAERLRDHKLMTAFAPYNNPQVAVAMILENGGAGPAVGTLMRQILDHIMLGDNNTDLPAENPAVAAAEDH

Pseudomonas aeruginosa [8] = assay: In vitro minimum inhibitory concentration was measured against Pseudomonas aeruginosa 18S/H strain.; format: functional; summary of the method: as §1
Pseudomonas aeruginosa [9] = assay: In vitro minimum inhibitory concentration was measured against Pseudomonas aeruginosa 8780 strain.; format: functional; summary of the method: as §1
Proteus vulgaris = assay: In vitro minimum inhibitory concentration was measured against Proteus vulgaris 1028BC (beta lactamase producer) strain.; format: functional; summary of the method: as §1
Pseudomonas aeruginosa [10] = assay: Bacterial challenge for systemic murine infection against Pseudomonas aeruginosa 8780; format: functional
Summary of the method: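 Mouse protection test in CD1 Swiss albino mice (18-20 g) infected intraperitoneally with 0.5 mL of diluted bacterial suspension. Subcutaneous doses (250 to 0.05 mg/kg) were given immediately after infection and again 3 h later. Six mice per group were used. ED50 was obtained by the Reed-Muench method.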

Serratia marcescens = assay: In vitro minimum inhibitory concentration was measured against Serratia marcescens 1071(beta lactamase producer) strain.; format: functional; summary of the method: as §1
Staphylococcus aureus [11] = assay: Bacterial challenge for systemic murine infection against Staphylococcus aureus Smith; format: functional
Streptococcus pneumoniae = assay: Bacterial challenge for systemic murine infection against Streptococcus pneumoniae 6301; format: functional
Staphylococcus aureus [12] = assay: In vitro minimum inhibitory concentration was measured against Staphylococcus aureus 67-0 (Methicillin resistant) strain.; format: functional

Structure (SMILES) | MIC (Escherichia coli [1]) [µg/mL] | MIC (Escherichia coli [2]) [µg/mL] | LD50 (Enterobacter cloacae [3]) | MIC (Enterobacter cloacae [4]) [µg/mL] | MIC (Enterobacter cloacae [5]) [µg/mL] | MIC (Klebsiella pneumoniae) [µg/mL] | MIC (Micrococcus luteus) [µg/mL] | Binding affinity [6] | Binding affinity [7] | MIC (Pseudomonas aeruginosa [8]) [µg/mL] | MIC (Pseudomonas aeruginosa [9]) [µg/mL] | MIC (Proteus vulgaris) [µg/mL] | LD50 (Pseudomonas aeruginosa [10]) | MIC (Serratia marcescens) [µg/mL] | LD50 (Staphylococcus aureus [11]) | LD50 (Streptococcus pneumoniae) | MIC (Staphylococcus aureus [12]) [µg/mL]
CO/N=C(\C(=O)N[C@@H]1C(=O)N2C(C(=O)O)=C(CN3CCN(c4cc5c(cc4F)c(=O)c(C(=O)O)cn5C4CC4)CC3)CS[C@H]12)c1csc(N)n1 | 0.125 (≈ 0.172 µM) | 0.25 (≈ 0.344 µM) | 7055 | 0.5 (≈ 0.688 µM) | 0.125 (≈ 0.172 µM) | 1 (≈ 1.38 µM) | 0.125 (≈ 0.172 µM) | > 100 | 100 | 2 (≈ 2.75 µM) | 8 (≈ 11 µM) | 0.25 (≈ 0.344 µM) | >10000 | 1 (≈ 1.38 µM) | >8 | >10000 | 8 (≈ 11 µM)
CO/N=C(\C(=O)N[C@@H]1C(=O)N2C(C(=O)O)=C(COC(C)=O)CS[C@H]12)c1csc(N)n1 [CEFOTAXIME] | 0.031 (≈ 0.0681 µM) | 0.063 (≈ 0.138 µM) | 50 | 0.125 (≈ 0.274 µM) | 64 (≈ 141 µM) | 0.031 (≈ 0.0681 µM) | 0.031 (≈ 0.0681 µM) | 0.5 | 100 | 128 (≈ 281 µM) | 16 (≈ 35.1 µM) | > 128 | >250 | 32 (≈ 70.3 µM) | 6 | 69 | > 128
